Format in all cases: functional
One experiment relates to DU-145. Kind of experiment: Anticancer activity against human DU145 cells assessed as mean cell growth at 10^-5 M after 48 hrs by SRB assay. In a few lines: (§1)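 NCI-60 primary screen run to the US NCI protocol. Compound added at a single concentration of 10^-5 M and cultures incubated 48 h. The end point was sulforhodamine B (SRB) protein staining, reported as percent growth of treated cells relative to untreated control cells.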
Background: In SRB staining, fixed cells bind dye roughly in proportion to their protein.

In the next experiment the test system is NCI-H522. Kind of experiment: Anticancer activity against human NCI-H522 cells assessed as mean cell growth at 10^-5 M after 48 hrs by SRB assay. The essentials:
as §1

For the next experiment, the system named is MCF7. Kind of experiment: Anticancer activity against human MCF7 cells assessed as mean cell growth at 10^-5 M after 48 hrs by SRB assay. The essentials: as §1
The subject of another experiment is A498. Kind of experiment: Anticancer activity against human A498 cells assessed as mean cell growth at 10^-5 M after 48 hrs by SRB assay. The essentials: as §1
Another experiment has as its system T47D. Put plainly: Anticancer activity against human T47D cells assessed as mean cell growth at 10^-5 M after 48 hrs by SRB assay. In a few lines:
as §1

The next experiment relates to IGROV-1. Kind of experiment: Anticancer activity against human IGROV1 cells assessed as mean cell growth at 10^-5 M after 48 hrs by SRB assay. The essentials: as §1
In a further experiment the test system is MDA-MB-468. Put plainly: Anticancer activity against human MDA-MB-468 cells assessed as mean cell growth at 10^-5 M after 48 hrs by SRB assay. The essentials: as §1
A further experiment relates to SR. Put plainly: Anticancer activity against human SR cells assessed as mean cell growth at 10^-5 M after 48 hrs by SRB assay. In a few lines:
as §1

For a further experiment, the system named is ACHN. Kind of experiment: Anticancer activity against human ACHN cells assessed as mean cell growth at 10^-5 M after 48 hrs by SRB assay. In a few lines: as §1
The test system of the next experiment is COLO 205. Put plainly: Anticancer activity against human COLO205 cells assessed as mean cell growth at 10^-5 M after 48 hrs by SRB assay. In a few lines:
as §1

As for `Cc1ccc(-c2nc(/C=C3/C(=O)Nc4ccc(F)cc43)c3ccccn23)cc1`, in the experiment with DU-145, the Activity is 74.57%.

Turning to `Cc1ccc(-c2nc(/C=C3/C(=O)N(C)c4ccc(F)cc43)c3ccccn23)cc1`, the Activity in the experiment with NCI-H522 stood at 99.39%.

For the compound `COc1ccc(-c2nc(/C=C3/C(=O)Nc4ccc(F)cc43)c3ccccn23)cc1`, the Activity in the experiment on MCF7 is 101.96%.

With `O=C1Nc2ccc(F)cc2/C1=C\c1nc(-c2ccc(F)cc2)n2ccccc12`, the Activity in the experiment with A498 is recorded as 97.53%.

As to `CN1C(=O)/C(=C/c2nc(-c3ccccc3)n3ccccc23)c2ccccc21`, the Activity in the experiment with T47D is recorded as 85.21%.

As to `CN1C(=O)/C(=C/c2nc(-c3cccc(F)c3)n3ccccc23)c2ccccc21`, the Activity with IGROV-1 amounted to 70.98%.

`COc1ccc(-c2nc(/C=C3/C(=O)N(C)c4ccccc43)c3ccccn23)cc1OC`: the Activity in the experiment with NCI-H522 is on record as 103.43%.

Turning to `O=C1Nc2ccccc2/C1=C\c1nc(-c2ccc(F)cc2)n2ccccc12`, the Activity in the experiment with MDA-MB-468 is recorded as 39.31%.

In the case of `COc1cc(-c2nc(/C=C3/C(=O)N(C)c4ccccc43)c3ccccn23)cc(OC)c1OC`, the Activity in the experiment on SR came to 98.17%.

As for `COc1ccc(-c2nc(/C=C3/C(=O)Nc4ccccc43)c3ccccn23)cc1OC`, in the experiment with MCF7, the Activity is 82.66%.

With `O=C1Nc2ccccc2/C1=C\c1nc(-c2ccccc2)n2ccccc12`, the Activity with MDA-MB-468 amounted to 87.51%.

For the compound `COc1ccc(-c2nc(/C=C3/C(=O)Nc4ccccc43)c3ccccn23)cc1`, in the experiment with ACHN, the Activity was 72.54%.

For the compound `Cc1ccc(-c2nc(/C=C3/C(=O)Nc4ccccc43)c3ccccn23)cc1`, the Activity with DU-145 was found to be 78.55%.

Consider `O=C1Nc2ccc(F)cc2/C1=C\c1nc(-c2ccccc2F)n2ccccc12`, for which the Activity in the experiment with DU-145 is recorded as 80.9%.

Consider `CN1C(=O)/C(=C/c2nc(-c3ccccc3F)n3ccccc23)c2cc(F)ccc21`, for which the Activity in the experiment on COLO 205 was found to be 99.95%.

Turning to `CN1C(=O)/C(=C/c2nc(-c3ccccc3F)n3ccccc23)c2ccccc21`, the Activity in the experiment on DU-145 turned out to be 84.72%.

For the compound `COc1ccc(-c2nc(/C=C3/C(=O)N(C)c4ccccc43)c3ccccn23)cc1`, in the experiment with SR, the Activity is 77.31%.

Source of the values: ChEMBL document CHEMBL1799966, “Synthesis and anticancer activity of oxindole derived imidazo[1,5-a]pyrazines” (Eur J Med Chem, 2011).
